Laboratory results as given in ChEMBL document CHEMBL1142490, “2-Phenyl-imidazo[1,2-a]pyridine compounds containing hydrophilic groups as potent and selective ligands for peripheral benzodiazepine receptors: synthesis, binding affinity and electrophysiological studies” (J Med Chem, 2008).
Several values for one entry are separate records, joined by “and”; a condition that tells them apart may be missing. Equal values may be shown once. Activity calls are given as the source filed them. The calls are words filed in the database; no cut-off is given here.

Assays:
[1] = Displacement of [3H]flunitrazepam from central benzodiazepine receptor in Sprague-Dawley rat cerebral cortex membrane by liquid scintillation counting; assay type: tissue-based
Method in brief: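 Rat cortical membranes in 50 mM Tris-HCl, pH 7.4, 0.4–0.5 mg protein. Incubated with [3H]flunitrazepam (0.5 nM final) for 60 min at 0 °C. Filtration, then scintillation counting. Nonspecific binding defined with 5 µM diazepam. Ki from three experiments in duplicate.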

Translocator protein = Translocator protein (Rattus norvegicus, UniProt P16257); test: Displacement of [3H]PK11195 from peripheral benzodiazepine receptor in Sprague-Dawley rat cerebral cortex membrane by liquid scintillation counting; assay type: tissue-based
Method in brief: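 Rat cerebral cortex membranes are washed in PBS, pH 7.4. Incubation with [3H]-ligand (1 nM final), 0.15–0.20 mg protein, 90 min. Filtration on PEI-presoaked GF/B filters, then scintillation counting. Nonspecific binding defined with 10 µM unlabelled ligand. Ki from three experiments in duplicate.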

[2] = biological target: T1, GABA-A receptor; alpha-1/beta-2/gamma-2 (Homo sapiens) (UniProt P14867+P47870+P18507); test: Agonist activity at human recombinant GABAA alpha-1-beta-2-gamma-2L receptor expressed in Xenopus oocytes assessed as change in GABA-induced chloride current amplitude at 1 uM by voltage clamp technique; assay type: functional, cell-based; conditions: Oocyte
Method in brief: (§1)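 Xenopus oocytes (stage V–VI, defolliculated) are nuclear-injected with human α1, β2 and γ2L cDNAs (1:1:1) and recorded about 24 h later. Two-electrode voltage clamp at -70 mV, MBS perfusion, room temperature. […] Reported as percent change from control; 5–10 oocytes per concentration.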

[3] = biological target: T1, GABA-A receptor; alpha-1/beta-2/gamma-2 (Homo sapiens); test: Agonist activity at human recombinant GABAA alpha-1-beta-2-gamma-2L receptor expressed in Xenopus oocytes assessed as change in GABA-induced chloride current amplitude at 10 uM by voltage clamp technique; assay type: functional, cell-based; conditions: Oocyte; method in brief: as §1
Rattus norvegicus [4] = species: Rattus norvegicus; test: Agonist activity at GABAA alpha-1-beta-2-gamma-2L receptor in Sprague-Dawley rat hippocampal CA1 pyramidal neurons assessed as increase in miniature inhibitory postsynaptic current amplitude at 30 uM after 30 mins by whole-cell patch clamp technique; assay type: functional, tissue-based; conditions: Hippocampus
Method in brief: (§2)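 Coronal hippocampal slices (300 µm) from male Sprague-Dawley rats anesthetized with ketamine (250 mg/kg i.p.) are recovered in ACSF, 40 min at 34 °C, then 30 min at room temperature. Whole-cell recordings of mIPSCs from CA1 pyramidal neurons at -65 mV, CsCl-based internal with QX-314. Compound bath-perfused at 30 µM for 30 min. Readout is mIPSC amplitude or decay time versus the pre-drug control.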

Rattus norvegicus [5] = species: Rattus norvegicus; test: Agonist activity at GABAA alpha-1-beta-2-gamma-2L receptor in Sprague-Dawley rat hippocampal CA1 pyramidal neurons assessed as increase in miniature inhibitory postsynaptic current decay time at 30 uM after 30 mins by whole-cell patch clamp technique; assay type: functional, tissue-based; conditions: Hippocampus; method in brief: as §2
Rattus norvegicus [6] = species: Rattus norvegicus; test: Agonist activity at GABAA alpha-1-beta-2-gamma-2L receptor in Sprague-Dawley rat hippocampal CA1 pyramidal neurons assessed as inhibition of miniature inhibitory postsynaptic current amplitude at 30 uM after 30 mins in presence of 1 uM finasteride by whole-cell patch clamp technique; assay type: functional, tissue-based; conditions: Hippocampus
Method in brief: (§3)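 Rat hippocampal slices, whole-cell mIPSC recording from CA1 pyramidal neurons at -65 mV. Compound (30 µM) co-applied with finasteride (1 µM) for 30 min. Change in mIPSC amplitude or decay averaged over a 3 min period and given as mean percent change, n = 6.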

Rattus norvegicus [7] = species: Rattus norvegicus; test: Agonist activity at GABAA alpha-1-beta-2-gamma-2L receptor in Sprague-Dawley rat hippocampal CA1 pyramidal neurons assessed as inhibition of miniature inhibitory postsynaptic current decay time at 30 uM after 30 mins in presence of 1 uM finasteride by whole-cell patch clamp technique; assay type: functional, tissue-based; conditions: Hippocampus; method in brief: as §3
Rattus norvegicus [8] = species: Rattus norvegicus; test: Selectivity ratio of Ki for central benzodiazepine receptor to Ki for peripheral benzodiazepine receptor in Sprague-Dawley rat cerebral cortex membrane; assay type: tissue-based
[9] = biological target: T1, GABA-A receptor; alpha-1/beta-2/gamma-2 (Homo sapiens); test: Agonist activity at human recombinant GABAA alpha-1-beta-2-gamma-2L receptor expressed in Xenopus oocytes assessed as inhibition of GABA-induced chloride current amplitude at 10 uM in presence of 10 uM flumazenil by voltage clamp technique; assay type: functional, cell-based; conditions: Oocyte
Method in brief: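 Two-electrode voltage clamp (-70 mV) of oocytes expressing human α1β2γ2L GABAA receptors. Percent change of GABA response by compound at 10 µM measured with and without flumazenil at 10 µM. Mean of four oocytes ± SEM.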

Sequence of Translocator protein (P16257 whole entry, looked up): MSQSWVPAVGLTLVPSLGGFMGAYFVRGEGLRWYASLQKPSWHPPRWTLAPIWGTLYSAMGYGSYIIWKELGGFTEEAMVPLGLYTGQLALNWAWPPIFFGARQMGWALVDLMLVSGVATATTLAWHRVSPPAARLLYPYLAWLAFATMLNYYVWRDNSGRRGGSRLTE

Row | SMILES | Ki [1] [nM] | Ki (Translocator protein) [nM] | Activity [2] | Activity [3] [%] | Activity (Rattus norvegicus [4]) | Activity (Rattus norvegicus [5]) | Activity (Rattus norvegicus [6]) | Activity (Rattus norvegicus [7]) | Ratio Ki (Rattus norvegicus [8]) | Activity [9]
1 | CCCN(CCC)C(=O)Cc1c(-c2ccc(Cl)c(NC(=O)CCC(=O)O)c2)nc2c(Cl)cc(Cl)cn12 | > 10 | 14.4 | 11.5% | 10 |  |  |  |  |  | 
2 | CCCN(CCC)C(=O)Cc1c(-c2ccc(Cl)c([N+](=O)[O-])c2)nc2c(Cl)cc(Cl)cn12 | > 10 | 0.24 | 14.9% | 9.6 | Active | Active | inactive | inactive |  | 
3 | COc1ccc(-c2nc3c(Cl)cc(Cl)cn3c2CC(=O)N(C)c2ccccc2)cc1 | 1000 | 0.23 | -8.1% | -8 |  |  |  |  |  | 
4 | CCCN(CCC)C(=O)Cc1c(-c2ccc(Cl)c(N)c2)nc2c(Cl)cc(Cl)cn12 [listing 1 of 3 here] | > 10 | 0.33 |  |  |  |  |  |  |  | 
5 | CCCN(CCC)C(=O)Cc1c(-c2nccs2)nc2c(Cl)cc(Cl)cn12 | > 10 | 2.07 | 6.3% | 60.6 |  |  |  |  |  | 
6 | CCCN(CCC)C(=O)Cc1c(-c2ccc(OC(=O)CCC(=O)OC)cc2)nc2c(Cl)cc(Cl)cn12 | > 10 | 1.69 | 16.6% | 37.5 |  |  |  |  |  | 
7 | CCCCN(C)C(=O)Cc1c(-c2ccc(Cl)c(N)c2)nc2c(Cl)cccn12 | 194 | 1.04 | 9.5% | 10.7 |  |  |  |  | 187 | 
8 | CCCN(CCC)C(=O)Cc1c(-c2ccc(N)cc2)nc2c(Cl)cc(Cl)cn12 [listing 1 of 3 here] | 246 | 2.22 |  |  |  |  |  |  |  | 
9 | CCCN(CCC)C(=O)Cc1c(-c2ccc(Cl)cc2)nc2c(NC(=O)CCC(=O)O)cccn12 | > 10 | 285 | 1.3% | 12.3 |  |  |  |  |  | 
10 | CCC(C)N(C)C(=O)c1cc2ccccc2c(-c2ccccc2Cl)n1 (configuration not stated) [PK-11195] | > 10 |  | 4.9% | 9.4 |  |  |  |  |  | 
11 | CCCCN(C)C(=O)Cc1c(-c2ccc(Cl)c(N)c2)nc2c(Cl)cc(Cl)cn12 | 535 | 0.78 |  |  |  |  |  |  | 686 | 
12 | CCCN(CCC)C(=O)Cc1c(-c2ccc(N)cc2)nc2c(Cl)cc(Cl)cn12 [listing 2 of 3 here] |  |  | 8.1% and 29.9% |  |  |  |  |  |  | 
13 | CCCN(CCC)C(=O)Cc1c(-c2ccc(N)cc2)nc2c(Cl)cc(Cl)cn12 [listing 3 of 3 here] | 1020 | 2.76 |  |  |  |  |  |  |  | 
14 | CCCN(CCC)C(=O)Cc1c(-c2ccc(Cl)cc2)nc2c(NC(=O)CN)cccn12 | > 10 | 14.2 |  |  |  |  |  |  |  | 
15 | CCCCN(C)C(=O)Cc1c(-c2ccc(Cl)c([N+](=O)[O-])c2)nc2c(Cl)cc(Cl)cn12 |  | 0.3 | -10.2% | -9.6 |  |  |  |  |  | 
16 | CCCN(CCC)C(=O)Cc1c(-c2ccc(OC(=O)CN)cc2)nc2c(Cl)cc(Cl)cn12 | > 10 | 1.52 | 26.6% | 71 |  |  |  |  |  | 
17 | CCCCN(C)C(=O)Cc1c(-c2ccc(OC)cc2)nc2c(Cl)cc(Cl)cn12 | > 10 | 0.73 | 24.8% | -16.5 |  |  |  |  |  | 
18 | CCCN(CCC)C(=O)Cc1c(-c2ccc(Cl)cc2)nc2c(NC(=O)CC(=O)O)cccn12 | > 10 | 193 | 9.6% | 19.8 |  |  |  |  |  | 
19 | CCCN(CCC)C(=O)Cc1c(-c2ccc(Cl)c(N)c2)nc2c(Cl)cc(Cl)cn12 [listing 2 of 3 here] |  |  | -6.2% and -2.9% |  |  |  |  |  |  | 
20 | CN(C(=O)Cc1c(-c2ccc(O)cc2)nc2c(Cl)cc(Cl)cn12)c1ccccc1 | 5130 | 0.32 | -5.9% | 6.7 |  |  |  |  | > 1000 | 
21 | CCCCN(C)C(=O)Cc1c(-c2ccc(O)cc2)nc2c(Cl)cc(Cl)cn12 | 2930 | 0.87 | 7.9% | -23.6 |  |  |  |  |  | 
22 | CN(C(=O)Cc1c(-c2nccs2)nc2c(Cl)cc(Cl)cn12)c1ccccc1 | > 10 | 1.44 | -1.2% | 19.4 |  |  |  |  |  | 
23 | CCCN(CCC)C(=O)Cc1c(-c2ccc(OC)cc2)nc2c(Cl)cc(Cl)cn12 | > 10 | 0.31 | 8.8% | 55.9 |  |  |  |  |  | inactive
24 | CCCN(CCC)C(=O)Cc1c(-c2ccc(Cl)c(N)c2)nc2c(Cl)cc(Cl)cn12 [listing 3 of 3 here] |  | 0.45 |  |  |  |  |  |  |  | 
25 | CCCN(CCC)C(=O)Cc1c(-c2ccc([N+](=O)[O-])cc2)nc2c(Cl)cc(Cl)cn12 | > 10 | 0.15 | -4.2% | -16.6 |  |  |  |  |  | 
26 | CCCN(CCC)C(=O)Cc1c(-c2ccc(Cl)cc2)nc2c(NC(=O)CCCC(=O)O)cccn12 | > 10 | 118 | 7.3% | -1.9 |  |  |  |  |  | 
27 | CCCN(CCC)C(=O)Cc1c(-c2ccc(O)cc2)nc2c(Cl)cc(Cl)cn12 | > 10 | 1.31 | -3.9% | 23.8 |  |  |  |  | > 1000 | 
28 | CCCCN(C)C(=O)Cc1c(-c2ccc(Cl)c([N+](=O)[O-])c2)nc2c(Cl)cccn12 | > 10 | 1.16 | 12.1% | -20 |  |  |  |  |  | 
29 | CCCN(CCC)C(=O)Cc1c(-c2ccc(Cl)cc2)nc2c(NC(=O)CCC(=O)OCC)cccn12 | > 10 | 0.86 |  |  |  |  |  |  |  | 
